# Measured values published in ChEMBL document CHEMBL1122126, “Pyrazolo[3,4-d]pyrimidine ribonucleosides as anticoccidials. 2. Synthesis and activity of some nucleosides of 4-(alkylamino)-1H-pyrazolo[3, 4-d]pyrimidines” (1982).
# Assays:
# Eimeria tenella [1] = assay: In vitro minimum inhibitory concentration for Eimeria tenella in embryonic chick liver cells; format: functional
# Outline: (§1)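 E. tenella (Weybridge strain) was grown in cultured embryonic chick liver cells. The minimum inhibitory concentration against parasite growth was determined, and toxicity to the host cells was recorded alongside it.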
# Gallus gallus [2] = assay: Compound tested in vivo for anti-coccidial activity which cleared number of chicks from parasite at 100 ppm in the diet; One chick out of five died and contained lesions due to parasite
# Gallus gallus [3] = assay: Compound tested in vivo for anti-coccidial activity which cleared number of chicks from parasite at 200 p.p.m. in the diet
# Eimeria tenella [4] = assay: Anti-coccidial activity which cleared number of chicks from parasite; format: functional
# Outline: (§2)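 Week-old chicks were given a simultaneous infection of Eimeria tenella (Weybridge strain) and E. acervulina (Ongar strain). Compound was mixed into the diet at the stated ppm level. Activity against E. acervulina was judged from oocyst production at day 5. Treated-group weight gain was compared with controls.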
# Gallus gallus [5] = assay: Compound tested in vivo for anti-coccidial activity which cleared number of chicks from parasite at 400 ppm in the diet; format: functional; outline: as §2
# Detroit 98 [6] = assay: Concentration that inhibited the growth of cultured human detroit 98 cells; format: functional; conditions: read-out: ED50 (the source's name)
# Outline: (§3)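 Cloned Detroit 98 cells (human sternal marrow, ATCC CCL 18.1 derivative) or cloned mouse L cells (C3H/AN connective tissue) were grown as monolayers in modified Eagle's medium at 36 °C in a humidified CO2 incubator. Cells were exposed for 70-76 h, and control cultures reached at least two doublings. Total counts were made by electronic counter on replicate cultures. ED50 is the molar concentration giving 50% of control growth, read from a plot.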
# Gallus gallus [7] = species: Gallus gallus; assay: In vitro minimum inhibitory concentration for Eimeria tenella in embryonic chick liver cells; Toxic; format: functional; outline: as §1
# L cells [8] = assay: Concentration that inhibited the growth of Mouse L cells; format: functional; conditions: L929, read-out: ED50 (the source's name); outline: as §3
# L cells [9] = assay: Concentration that inhibited the growth of Mouse L cells.; format: functional; conditions: L929, read-out: ED50 (the source's name); outline: as §3
# Detroit 98 [10] = assay: Concentration that inhibited the growth of cultured human detroit 98 cells.; format: functional; conditions: read-out: ED50 (the source's name); outline: as §3
# Gallus gallus [11] = assay: Compound tested in vivo for anti-coccidial activity which cleared number of chicks from parasite at 25 p.p.m. in the diet; format: functional; outline: as §2
# Gallus gallus [12] = species: Gallus gallus; assay: In vitro minimum inhibitory concentration for Eimeria tenella in embryonic chick liver cells; Slightly toxic; format: functional; outline: as §1
# Gallus gallus [13] = assay: Compound tested in vivo for anti-coccidial activity which cleared number of chicks from parasite at 400 ppm in the diet; One chick out of five died and contained lesions due to parasite; format: functional
# Gallus gallus [14] = assay: Compound tested in vivo for anti-coccidial activity which cleared number of chicks from parasite at 400 ppm in the diet; Chicks showed decreased weight gain; format: functional; outline: as §2
SMILES,MIC (Eimeria tenella [1]),No. of chicks (Eimeria tenella [4]),also measured
OC[C@H]1OC(n2ncc3c(NCCc4ccccc4)ncnc32)[C@H](O)[C@@H]1O (stereo not given in full),5 µg/mL,,No. of chicks (Gallus gallus [2]): 0
CN(C)c1ncnc2c1cnn2C1O[C@H](CO)[C@@H](O)[C@H]1O (stereo not given in full),5 µg/mL,,No. of chicks (Gallus gallus [3]): 2
OC[C@H]1OC(n2ncc3c(NC4CCCC4)ncnc32)[C@H](O)[C@@H]1O (stereo not given in full),0.31 µg/mL,5,
CCNc1ncnc2c1cnn2C1O[C@H](CO)[C@@H](O)[C@H]1O (stereo not given in full),5 µg/mL,,No. of chicks (Gallus gallus [5]): 1
O=C(Nc1ncnc2c1cnn2C1O[C@H](CO)[C@@H](O)[C@H]1O)c1ccccc1 (stereo not given in full),,0,EC50 (Detroit 98 [6]): > 100 µM; MIC (Gallus gallus [7]): 5 µg/mL; EC50 (L cells [8]): > 100 µM
CCCCN(CC)c1ncnc2c1cnn2C1O[C@H](CO)[C@@H](O)[C@H]1O (stereo not given in full),5 µg/mL,0,
OC[C@H]1OC(n2ncc3c(NCc4ccccc4)ncnc32)[C@H](O)[C@@H]1O (stereo not given in full),0.31 µg/mL,0,
CC(C)=CCNc1ncnc2c1cnn2C1O[C@H](CO)[C@@H](O)[C@H]1O (stereo not given in full),5 µg/mL,0,EC50 (L cells [9]): > 100 µM; EC50 (Detroit 98 [10]): 1.5 µM; No. of chicks (Gallus gallus [11]): 0
O=c1[nH]cnc2c1cnn2[C@@H]1O[C@H](CO)[C@@H](O)[C@H]1O,20 µg/mL,,No. of chicks (Gallus gallus [5]): 0
OC[C@H]1OC(n2ncc3c(N4CCOCC4)ncnc32)[C@H](O)[C@@H]1O (stereo not given in full),,,MIC (Gallus gallus [12]): 20 µg/mL; No. of chicks (Gallus gallus [5]): 0
CCCCCCCCNc1ncnc2c1cnn2C1O[C@H](CO)[C@@H](O)[C@H]1O (stereo not given in full),5 µg/mL,,No. of chicks (Gallus gallus [2]): 0
NNc1ncnc2c1cnn2C1O[C@H](CO)[C@@H](O)[C@H]1O (stereo not given in full),5 µg/mL,,EC50 (L cells [9]): 100 µM; No. of chicks (Gallus gallus [13]): 0; EC50 (Detroit 98 [10]): 20 µM
CCN(CC)c1ncnc2c1cnn2C1O[C@H](CO)[C@@H](O)[C@H]1O (stereo not given in full),5 µg/mL,,No. of chicks (Gallus gallus [14]): 1
Nc1ncnc2c1ncn2[C@@H]1O[C@H](CO)[C@@H](O)[C@H]1O [ADENOSINE],,0,EC50 (L cells [9]): 0.3 µM; MIC (Gallus gallus [7]): 20 µg/mL; EC50 (Detroit 98 [10]): 0.08 µM
OC[C@H]1OC(n2ncc3c(NCc4ccco4)ncnc32)[C@H](O)[C@@H]1O (stereo not given in full),0.31 µg/mL,,EC50 (L cells [9]): 3 µM; EC50 (Detroit 98 [10]): 0.3 µM
CNc1ncnc2c1cnn2C1O[C@H](CO)[C@@H](O)[C@H]1O (stereo not given in full),0.31 µg/mL,0,
CCCCNc1ncnc2c1cnn2C1O[C@H](CO)[C@@H](O)[C@H]1O (stereo not given in full),1.25 µg/mL,0,
CCCCCCNc1ncnc2c1cnn2C1O[C@H](CO)[C@@H](O)[C@H]1O (stereo not given in full),1.25 µg/mL,0,
CCCCCCN(CCCCCC)c1ncnc2c1cnn2C1O[C@H](CO)[C@@H](O)[C@H]1O (stereo not given in full),> 20 µg/mL,1,EC50 (L cells [9]): 50 µM; EC50 (Detroit 98 [10]): 50 µM
